Test [1] concerns Mus musculus. Put plainly: Antimalarial efficacy against Plasmodium berghei in mice (Mus musculus) when administered subcutaneously each day for 4 days to five mice (Mus musculus) per dose regimen. It counts as functional. The following applies: sc, 96 h. Summed up:
(§1)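 P. berghei-infected mice; four doses (1, 3, 10 and 30 mg/kg) given once daily for four days, five mice per dose regimen, by sc or iv route as per line. ED50 and ED90 derived from the dose–response, reported in mg/kg and µmol/kg.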

The test system of test [2] is Mus musculus. The test can be described thus: Antimalarial efficacy against Plasmodium berghei in mice (Mus musculus) when administered intravenously each day for 4 days to five mice (Mus musculus) per dose regimen. It counts as functional. The following applies: iv, 96 h. In a few lines:
as §1

SMILES strings stand for the structures.

Regarding `CO[C@@H]1O[C@@]2(c3ccc(F)cc3)CC[C@H]3CCCC[C@]31OO2`, in the test on Mus musculus [1], the ED50 (in general, the dose that gives a 50% effect, or the effect in half of the subjects) worked out at 4.7 mg/kg and the ED90 amounted to 8.3 mg/kg. In the test with Mus musculus [2], this compound had an ED50 of 4 mg/kg and an ED90 of 8 mg/kg.
In the case of `CO[C@@H]1O[C@@]2(c3ccc(C(=O)O)cc3)CC[C@H]3CCCC[C@]31OO2`, the ED50 with Mus musculus [1] is 22.5 mg/kg; in the test on Mus musculus [2], 19.5 mg/kg. For the same compound, the ED90 in the test with Mus musculus [1] was determined as 112 mg/kg; in the test with Mus musculus [2], 55 mg/kg.
For `C[C@@H]1[C@H](OCc2ccc(C(=O)O)cc2)O[C@@H]2O[C@@]3(C)CC[C@@H]4[C@@H](C)CC[C@@H]1[C@]24OO3` [ARTELINIC ACID] the same measures were 6.6 mg/kg, 4.3 mg/kg, 14 mg/kg and 15.5 mg/kg.
`CCO[C@H]1O[C@@H]2O[C@@]3(C)CC[C@H]4[C@H](C)CC[C@@H]([C@H]1C)[C@@]24OO3` [ARTEMOTIL]: in the test on Mus musculus [1], the ED50 turned out to be 0.9 mg/kg and the ED90 amounted to 1.4 mg/kg. In the test on Mus musculus [2], it took a dose of 0.46 mg/kg to reach the 50% effect level (ED50).
With `CO[C@H]1O[C@@]2(c3ccc(C(=O)O)cc3)CC[C@H]3CCCC[C@]31OO2`, in the test on Mus musculus [1], the ED50 is 10.5 mg/kg and the ED90 amounted to 19.5 mg/kg. In the test with Mus musculus [2], this compound came in with an ED50 of 16.5 mg/kg and an ED90 of 48 mg/kg.
In the case of `CCN(CC)CCCC(C)Nc1ccnc2cc(Cl)ccc12` (stereo unspecified) [CHLOROQUINE], the ED50 in the test on Mus musculus [1] is 1 mg/kg; with Mus musculus [2] it was 5 mg/kg.

Source of the values: ChEMBL document CHEMBL1134589, “Antimalarial simplified 3-aryltrioxanes: synthesis and preclinical efficacy/toxicity testing in rodents” (2001).
